In assay [1] the test system is Mus musculus. Briefly: Antiinflammatory activity against carrageenan-induced hind paw oedema in mouse assessed as inhibition of swelling thickness at 100 mg/kg, po after 180 mins. Format: functional. To be noted: 3 h. Summed up:
(§1)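 Fasted mice (n = 5–6) were dosed orally with the sample in 0.5% CMC/water. One hour later, carrageenan (0.5 mg/25 µl in 154 mM saline) was injected subplantar into the right hind paw. The right-minus-left footpad thickness difference was measured with dial gauge callipers every 90 min over 6 h. Inhibition % is calculated versus vehicle control; mean ± SEM, Student's t test.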

The subject of a further assay is Enterococcus faecalis. Briefly: Antibacterial activity against Enterococcus faecalis ATCC 29212 after 24 hrs by broth microdilution test. Format: functional. To be noted: ATCC 29212, 24 h. Summed up: (§2)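 NCCLS broth microdilution in Mueller-Hinton broth with an inoculum of 5 × 10^5 cfu/mL. Compounds were dissolved in DMSO, diluted in sterile water, and tested as twofold dilutions from 512 to 0.5 µg/mL. Plates were incubated at 35 °C for 24 h. MIC is the lowest concentration preventing visible growth.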

The test system of assay [2] is Mus musculus. The assay is described as follows: Antiinflammatory activity against carrageenan-induced hind paw oedema in mouse assessed as inhibition of swelling thickness at 200 mg/kg, po after 90 mins. The format is functional. To be noted: 1.5 h. In outline:
as §1

The test system of another assay is Candida parapsilosis. Briefly: Antifungal activity against Candida parapsilosis ATCC 22019 after 48 hrs by broth microdilution test. Format: functional. The conditions noted are these: Lodderomyces parapsilosis, ATCC 22019, 48 h. In outline:
(§3)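 Yeasts tested by NCCLS M27-A broth microdilution in RPMI 1640 (with L-glutamine, without sodium bicarbonate) with an inoculum of 0.5–2.5 × 10^3 cfu/mL. Compounds were prepared from DMSO solution diluted in water as twofold dilutions from 512 to 0.5 µg/mL. Plates were incubated at 35 °C for 48 h. MIC is the lowest concentration giving no visible growth.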

In the next assay the test system is Pichia kudriavzevii. Briefly: Antifungal activity against Candida krusei ATCC 6258 after 48 hrs by broth microdilution test. The format is functional. To be noted: ATCC 6258, 48 h. Summed up:
as §3

In assay [3] the test system is Mus musculus. The assay is described as follows: Analgesic activity in mouse assessed as inhibition of hind paw lick at 100 mg/kg, ip by hot plate test. The format is functional. The conditions noted are these: route intraperitoneal.
The test system of assay [4] is Mus musculus. Briefly: Antiinflammatory activity against carrageenan-induced hind paw oedema in mouse assessed as swelling thickness at 200 mg/kg, po after 270 mins. Format: functional. In outline:
as §1

Assay [5] has as its system Mus musculus. The assay is described as follows: Analgesic activity in mouse assessed as inhibition of acetic acid induced-abdominal writhing at 100 mg/kg, ip by Koster test. Format: functional. To be noted: Abdomen, route intraperitoneal.
The subject of assay [6] is Mus musculus. The assay is described as follows: Antiinflammatory activity against carrageenan-induced hind paw oedema in mouse assessed as swelling thickness at 50 mg/kg, po after 180 mins. Format: functional. In outline: as §1
For a further assay, the system named is Candida albicans. Briefly: Antifungal activity against Candida albicans ATCC 90028 after 48 hrs by broth microdilution test. Format: functional. To be noted: ATCC 90028, 48 h. Summed up: as §3
For the next assay, the system named is Pseudomonas aeruginosa. The assay is described as follows: Antibacterial activity against Pseudomonas aeruginosa ATCC 27853 after 24 hrs by broth microdilution test. The format is functional. The conditions noted are these: ATCC 27853, 24 h. In outline: as §2
The subject of assay [7] is Mus musculus. The assay is described as follows: Antiinflammatory activity against carrageenan-induced hind paw oedema in mouse assessed as inhibition of swelling thickness at 100 mg/kg, po after 90 mins. To be noted: 1.5 h. Format: functional. In outline: as §1
Assay [8] concerns Mus musculus. The assay is described as follows: Antiinflammatory activity against carrageenan-induced hind paw oedema in mouse assessed as inhibition of swelling thickness at 200 mg/kg, po after 180 mins. To be noted: 3 h. The format is functional. In outline:
as §1

For assay [9], the system named is Mus musculus. Briefly: Antiinflammatory activity against carrageenan-induced hind paw oedema in mouse assessed as inhibition of swelling thickness at 100 mg/kg, po after 360 mins. The conditions noted are these: 6 h. The format is functional. Summed up:
as §1

The subject of a further assay is Staphylococcus aureus. The assay is described as follows: Antibacterial activity against Staphylococcus aureus ATCC 29213 after 24 hrs by broth microdilution test. The conditions noted are these: ATCC 29213, 24 h. Format: functional. In outline:
as §2

Assay [10] has as its system Mus musculus. Briefly: Antiinflammatory activity against carrageenan-induced hind paw oedema in mouse assessed as swelling thickness at 50 mg/kg, po after 270 mins. The format is functional. In outline: as §1
Assay [11] has as its system Mus musculus. Briefly: Antiinflammatory activity against carrageenan-induced hind paw oedema in mouse assessed as swelling thickness at 50 mg/kg, po after 360 mins. The format is functional. In outline: as §1
In assay [12] the test system is Mus musculus. The assay is described as follows: Antiinflammatory activity against carrageenan-induced hind paw oedema in mouse assessed as swelling thickness at 50 mg/kg, po after 90 mins. The format is functional. In outline:
as §1

For assay [13], the system named is Mus musculus. The assay is described as follows: Antiinflammatory activity against carrageenan-induced hind paw oedema in mouse assessed as swelling thickness at 200 mg/kg, po after 360 mins. The format is functional. In outline:
as §1

Assay [14] has as its system Mus musculus. Briefly: Antiinflammatory activity against carrageenan-induced hind paw oedema in mouse assessed as swelling thickness at 100 mg/kg, po after 270 mins. Format: functional. In outline:
as §1

A further assay has as its system Escherichia coli. Briefly: Antibacterial activity against Escherichia coli ATCC 25922 after 24 hrs by broth microdilution test. The conditions noted are these: ATCC 25922, 24 h. The format is functional. Summed up: as §2
The species named for assay [15] is Mus musculus. The assay is described as follows: animal or person. The conditions noted are these: ip, read-out: Inhibition.
The test system of assay [16] is Mus musculus. Briefly: Antiinflammatory activity against carrageenan-induced hind paw oedema in mouse assessed as inhibition of swelling thickness at 10 mg/kg, po after 270 mins. The conditions noted are these: 4.5 h. Format: functional. Summed up:
as §1

Assay [17] deals with Mus musculus. Briefly: Antiinflammatory activity against carrageenan-induced hind paw oedema in mouse assessed as inhibition of swelling thickness at 10 mg/kg, po after 180 mins. The format is functional. To be noted: 3 h. In outline:
as §1

The species entered for assay [18] is Mus musculus. The assay is described as follows: animal or person. The conditions noted are these: po, 1.5 h, read-out: Inhibition.
The test system of assay [19] is Mus musculus. Briefly: Antiinflammatory activity against carrageenan-induced hind paw oedema in mouse assessed as inhibition of swelling thickness at 10 mg/kg, po after 360 mins. The conditions noted are these: 6 h. Format: functional. Summed up: as §1

Structures are written as SMILES. ≈ marks a conversion by molar mass, not a printed value.

For the compound `Cc1ccc(/C=N/NC(=O)Cn2c(=O)oc3ccc(C)cc32)cc1`, the inhibition in vivo at 100 mg/kg in the assay with Mus musculus [1] amounted to 9.4%; with Mus musculus [3], 52.9%; in the assay with Mus musculus [5], 77.8%; with Mus musculus [7] it was 69.7%; in the assay on Mus musculus [9] it was 12.6%. Moreover, the MIC came out at 256 µg/mL (≈ 792 µM) in the assay on Enterococcus faecalis; 128 µg/mL (≈ 396 µM) in the assay on Candida parapsilosis; 128 µg/mL (≈ 396 µM) in the assay with Pichia kudriavzevii; 128 µg/mL (≈ 396 µM) against Candida albicans; 256 µg/mL (≈ 792 µM) with Pseudomonas aeruginosa; 512 µg/mL (≈ 1580 µM) in the assay with Staphylococcus aureus. In the assay on Escherichia coli, this compound had an MIC of 128 µg/mL (≈ 396 µM). Moreover, the figures for the inhibition in vivo at 200 mg/kg with Mus musculus [2] and with Mus musculus [8] were 17.1% and 33.3%, respectively. In addition, the Activity in the assay on Mus musculus [4] is reported as 89.1%; in the assay with Mus musculus [6], 86.8%; in the assay with Mus musculus [10], 103.8%; in the assay on Mus musculus [11], 98%; with Mus musculus [12], 73.8%; in the assay with Mus musculus [13], 83.6%. Further, the Activity in the assay with Mus musculus [14] amounted to 92%.
Consider `CN1CC[C@]23c4c5ccc(O)c4O[C@H]2[C@@H](O)C=C[C@H]3[C@H]1C5` [MORPHINE], for which the inhibition in vivo at 10 mg/kg in the assay filed under Mus musculus [15] is 50.7%.
Take `COc1ccc2c(c1)c(CC(=O)O)c(C)n2C(=O)c1ccc(Cl)cc1` [INDOMETHACIN]: the inhibition in vivo at 10 mg/kg in the assay on Mus musculus [16] came out at 46.3%; in the assay with Mus musculus [17], 43%; in the assay listed under Mus musculus [18], 42%; in the assay on Mus musculus [19], 41.6%.

Values taken from ChEMBL document CHEMBL1149634, “1-Acylthiosemicarbazides, 1,2,4-triazole-5(4H)-thiones, 1,3,4-thiadiazoles and hydrazones containing 5-methyl-2-benzoxazolinones: synthesis, analgesic-anti-inflammatory and antimicrobial activities” (2007).
